Source: ChEMBL document CHEMBL4024758, “Structure-Based Design and Discovery of New M2 Receptor Agonists” (J Med Chem, 2017)
Active and inactive are the calls of the source. The rule behind the calls is not given here.

Legend:
[1] = target: T1, Muscarinic acetylcholine receptor M1 (Homo sapiens, UniProt P11229); assay: Displacement of [3H]N-methyl-scopolamine bromide from human recombinant muscarinic M1 receptor expressed in HEK293T cell membranes after 1 hr by liquid scintillation counting method; assay type: cell-based, HEK-293T
T1 sequence (P11229 whole entry): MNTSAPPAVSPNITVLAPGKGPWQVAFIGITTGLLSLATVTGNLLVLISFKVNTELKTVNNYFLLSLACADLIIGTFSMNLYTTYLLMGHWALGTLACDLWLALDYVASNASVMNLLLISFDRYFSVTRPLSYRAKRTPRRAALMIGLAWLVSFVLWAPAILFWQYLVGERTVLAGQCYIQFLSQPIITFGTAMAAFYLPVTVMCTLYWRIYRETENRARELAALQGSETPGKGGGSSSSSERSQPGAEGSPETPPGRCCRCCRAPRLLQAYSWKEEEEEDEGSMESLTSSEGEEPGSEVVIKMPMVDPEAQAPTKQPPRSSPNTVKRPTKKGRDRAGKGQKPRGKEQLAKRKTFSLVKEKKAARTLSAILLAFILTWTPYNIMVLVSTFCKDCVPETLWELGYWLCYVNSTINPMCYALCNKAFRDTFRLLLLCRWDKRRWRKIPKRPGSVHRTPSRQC

[2] = target: T2, Muscarinic acetylcholine receptor M2 (Homo sapiens, UniProt P08172); assay: Displacement of [3H]N-methyl-scopolamine bromide from human recombinant muscarinic M2 receptor expressed in HEK293T cell membranes after 1 hr by liquid scintillation counting method; design: species or system HEK-293T
T2 sequence (P08172 whole entry): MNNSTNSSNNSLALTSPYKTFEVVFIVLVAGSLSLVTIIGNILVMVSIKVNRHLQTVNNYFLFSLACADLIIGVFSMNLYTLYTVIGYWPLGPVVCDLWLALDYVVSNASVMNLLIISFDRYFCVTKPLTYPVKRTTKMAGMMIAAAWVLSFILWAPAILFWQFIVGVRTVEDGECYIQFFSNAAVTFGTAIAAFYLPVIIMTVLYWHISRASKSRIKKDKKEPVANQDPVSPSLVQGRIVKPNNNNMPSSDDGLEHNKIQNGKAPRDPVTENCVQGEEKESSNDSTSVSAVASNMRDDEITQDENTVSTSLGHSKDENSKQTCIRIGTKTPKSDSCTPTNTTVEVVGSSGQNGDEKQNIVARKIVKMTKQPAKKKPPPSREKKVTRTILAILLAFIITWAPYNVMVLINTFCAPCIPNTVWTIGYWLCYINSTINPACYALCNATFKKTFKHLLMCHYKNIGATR

[3] = target: T3, Muscarinic acetylcholine receptor M3 (Homo sapiens, UniProt P20309); assay: Displacement of [3H]N-methyl-scopolamine bromide from human recombinant muscarinic M3 receptor expressed in HEK293T cell membranes after 1 hr by liquid scintillation counting method; assay type: cell-based, HEK-293T
Target sequence in this assay (P20309 whole entry): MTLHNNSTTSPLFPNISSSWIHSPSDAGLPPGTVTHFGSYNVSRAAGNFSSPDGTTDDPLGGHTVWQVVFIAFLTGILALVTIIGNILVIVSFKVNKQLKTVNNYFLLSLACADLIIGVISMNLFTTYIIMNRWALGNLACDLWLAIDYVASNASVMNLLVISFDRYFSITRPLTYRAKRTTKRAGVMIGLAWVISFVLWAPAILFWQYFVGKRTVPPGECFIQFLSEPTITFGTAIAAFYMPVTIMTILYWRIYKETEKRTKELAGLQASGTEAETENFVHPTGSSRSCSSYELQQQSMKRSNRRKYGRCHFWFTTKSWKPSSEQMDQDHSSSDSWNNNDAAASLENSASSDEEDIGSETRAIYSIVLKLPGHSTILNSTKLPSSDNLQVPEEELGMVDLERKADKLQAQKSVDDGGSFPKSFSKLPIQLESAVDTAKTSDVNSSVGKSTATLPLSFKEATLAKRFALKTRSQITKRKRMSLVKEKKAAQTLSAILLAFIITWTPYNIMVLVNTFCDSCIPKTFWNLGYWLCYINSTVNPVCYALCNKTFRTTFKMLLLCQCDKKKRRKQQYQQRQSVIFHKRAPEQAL

[4] = target: T2, Muscarinic acetylcholine receptor M2; assay: Agonist activity at human recombinant muscarinic M2 receptor co-expressed with Galphaqi5-HA in African green monkey COS7 cells assessed as IP accumulation after 2 hrs in presence of myo-[3H]inositol by liquid scintillation counting method; assay type: functional
[5] = target: T1, Muscarinic acetylcholine receptor M1; assay: Displacement of [3H]N-methyl-scopolamine from human recombinant muscarinic M1 receptor expressed in CHO-FlpIn cells after 6 hrs by liquid scintillation counting method; assay type: cell-based; conditions: read-out: Ki(app)
[6] = target: T2, Muscarinic acetylcholine receptor M2; assay: Displacement of [3H]N-methyl-scopolamine from human recombinant muscarinic M2 receptor expressed in CHO-FlpIn cells after 6 hrs by liquid scintillation counting method; assay type: cell-based; conditions: read-out: Ki(app)
[7] = target: T3, Muscarinic acetylcholine receptor M3; assay: Displacement of [3H]N-methyl-scopolamine from human recombinant muscarinic M3 receptor expressed in CHO-FlpIn cells after 6 hrs by liquid scintillation counting method; assay type: cell-based; conditions: read-out: Ki(app)
Target sequence in this assay (P20309 whole entry): as above

[8] = target: T4, Muscarinic acetylcholine receptor M2 (Homo sapiens) (UniProt P08172); assay: Agonist activity at Gi/o coupled recombinant human M2 mAChR expressed in CHO-FlpIn cells assessed as IP-one accumulation after 40 mins by HTRF assay; assay type: cell-based
T4 sequence (whole entry): T2 sequence (P08172 whole entry)
Outline: (§1)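 Stably transfected CHO-FlpIn whole cells, 20000/well, grown overnight at 37 °C with 5% CO2. Cells were washed with PBS, then held 60 min at 37 °C in HEPES stimulation buffer with 50 mM LiCl, pH 7.4. ACh or test ligand was added and incubated 40 min.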

[9] = target: T1, Muscarinic acetylcholine receptor M1; assay: Agonist activity at Gq/11 coupled recombinant human muscarinic M1 AChR expressed in CHO-FlpIn cells assessed as IP-one accumulation after 40 mins by HTRF assay; assay type: cell-based
[10] = target: T5, Muscarinic acetylcholine receptor M1 (Homo sapiens) (UniProt P11229); assay: Agonist activity at Gq/11 coupled recombinant human M1 mAChR expressed in CHO-FlpIn cells assessed as IP-one accumulation after 40 mins by HTRF assay relative to ACh; assay type: cell-based; outline: as §1
T5 sequence (whole entry): T1 sequence (P11229 whole entry)

[11] = target: T3, Muscarinic acetylcholine receptor M3; assay: Agonist activity at Gq/11 coupled recombinant human M3 mAChR expressed in CHO-FlpIn cells assessed as IP-one accumulation at 100 uM after 40 mins by HTRF assay relative to ACh; assay type: cell-based
Target sequence in this assay (P20309 whole entry, looked up): as the sequence (P20309 whole entry) above

[12] = target: T2, Muscarinic acetylcholine receptor M2; assay: Agonist activity at Gi/o protein-coupled recombinant human muscarinic M2 receptor expressed in CHO-FlpIn cells preincubated for 60 mins followed by [35S]GTPgammaS addition measured after 30 mins by liquid scintillation counting method; assay type: functional, cell-based
[13] = target: T4, Muscarinic acetylcholine receptor M2 (Homo sapiens); assay: Agonist activity at Gi/o protein-coupled recombinant human muscarinic M2 receptor expressed in CHO-FlpIn cells preincubated for 60 mins followed by [35S]GTPgammaS addition after 30 mins by liquid scintillation counting method relative to ACh; assay type: functional, cell-based
Outline: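 Membranes (15 μg) came from CHO cells stably expressing M2R. They were equilibrated 60 min at 30 °C in buffer containing GDP plus ACh or compound. [35S]GTPγS (1 nM) was then added for 30 min at 30 °C. Samples were filtered on GF/B filters, washed with ice-cold 0.9% NaCl and counted by scintillation.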

[14] = target: T2, Muscarinic acetylcholine receptor M2; assay: Agonist activity at recombinant human muscarinic M2 receptor expressed in HEK293 cells assessed as inhibition of forskolin-mediated cAMP accumulation after 10 mins by FRET assay; assay type: functional, cell-based
[15] = target: T4, Muscarinic acetylcholine receptor M2 (Homo sapiens); assay: Agonist activity at recombinant human muscarinic M2 receptor expressed in HEK293 cells assessed as inhibition of forskolin-mediated cAMP accumulation after 10 mins by FRET assay relative to ACh; assay type: functional, cell-based
Outline: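 HEK293 cells stably expressed the Epac FRET cAMP sensor and M2AChR-tetO, induced with 2 μg/mL doxycycline and 1 mM sodium butyrate for 40 h. Basal CFP/YFP was read after 20 min at 37 °C. […] Basal was subtracted; results are from 4–5 experiments in duplicate.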

[16] = target: T2, Muscarinic acetylcholine receptor M2; assay: Agonist activity at recombinant human muscarinic M2 receptor expressed in HEK293 cells co-expressing beta-arrestin assessed as increase in beta-arrestin recruitment after 24 hrs by Bright-Glo luminescence assay; assay type: cell-based
Outline: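 HEK293 cells stably expressing tTA-dependent luciferase and β-arrestin-TEV protease, transiently transfected with M2-TEV-tTA; next day plated 15000 cells/well in DMEM 1% FBS on poly-D-lysine; after ≥6 h, compounds 0–100 μM in HBSS-HEPES; following day Bright-Glo added, luminescence after 20 min; 4–5 experiments in triplicate.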

[17] = target: T4, Muscarinic acetylcholine receptor M2 (Homo sapiens); assay: Agonist activity at recombinant human muscarinic M2 receptor expressed in HEK293 cells co-expressing beta-arrestin assessed as increase in beta-arrestin recruitment after 24 hrs by Bright-Glo luminescence assay relative to ACh; assay type: cell-based
Outline: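 HEK293 cells stably expressing tTA-dependent luciferase and β-arrestin-TEV protease were transiently transfected with M2-TEV-tTA. Next day, cells were plated at 15000/well in DMEM with 1% FBS. After ≥6 h, compound (0–100 μM, in HBSS-HEPES pH 7.4) was added. The following day, luminescence was read with Bright-Glo. Results are from 4–5 experiments in triplicate.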

[18] = target: T1, Muscarinic acetylcholine receptor M1; assay: Agonist activity at recombinant human muscarinic M1 receptor expressed in CHO cells assessed as upregulation in ERK1/2 phosphorylation after 5 mins by alphascreen assay; assay type: cell-based
[19] = target: T5, Muscarinic acetylcholine receptor M1 (Homo sapiens); assay: Agonist activity at recombinant human muscarinic M1 receptor expressed in CHO cells assessed as upregulation in ERK1/2 phosphorylation after 5 mins by alphascreen assay relative to ACh; assay type: cell-based
[20] = target: T2, Muscarinic acetylcholine receptor M2; assay: Agonist activity at recombinant human muscarinic M2 receptor expressed in CHO cells assessed as upregulation in ERK1/2 phosphorylation after 5 mins by alphascreen assay; assay type: cell-based
[21] = target: T4, Muscarinic acetylcholine receptor M2 (Homo sapiens); assay: Agonist activity at recombinant human muscarinic M2 receptor expressed in CHO cells assessed as upregulation in ERK1/2 phosphorylation after 5 mins by alphascreen assay relative to ACh; assay type: cell-based
[22] = target: T4, Muscarinic acetylcholine receptor M2 (Homo sapiens); assay: Agonist activity at human recombinant muscarinic M2 receptor co-expressed with Galphaqi5-HA in African green monkey COS7 cells assessed as IP accumulation after 2 hrs in presence of myo-[3H]inositol by liquid scintillation counting method relative to carbachol; assay type: functional
[23] = target: T3, Muscarinic acetylcholine receptor M3
Target sequence in this assay (P20309 whole entry): as above

[24] = target: T4, Muscarinic acetylcholine receptor M2 (Homo sapiens); conditions: 10 uM
[25] = target: Neuronal acetylcholine receptor; alpha4/beta2 (Homo sapiens, UniProt P17787+P43681); assay: Displacement of [3H]cytisine from alpha4beta2 nAChR expressed in human recombinant SH-SY5Y cell membranes after 120 mins
[26] = target: T3, Muscarinic acetylcholine receptor M3; remark: listed apart in the source
Target sequence in this assay (P20309 whole entry, looked up): as the sequence (P20309 whole entry) above

Sequence of Neuronal acetylcholine receptor; alpha4/beta2 (P17787 whole entry): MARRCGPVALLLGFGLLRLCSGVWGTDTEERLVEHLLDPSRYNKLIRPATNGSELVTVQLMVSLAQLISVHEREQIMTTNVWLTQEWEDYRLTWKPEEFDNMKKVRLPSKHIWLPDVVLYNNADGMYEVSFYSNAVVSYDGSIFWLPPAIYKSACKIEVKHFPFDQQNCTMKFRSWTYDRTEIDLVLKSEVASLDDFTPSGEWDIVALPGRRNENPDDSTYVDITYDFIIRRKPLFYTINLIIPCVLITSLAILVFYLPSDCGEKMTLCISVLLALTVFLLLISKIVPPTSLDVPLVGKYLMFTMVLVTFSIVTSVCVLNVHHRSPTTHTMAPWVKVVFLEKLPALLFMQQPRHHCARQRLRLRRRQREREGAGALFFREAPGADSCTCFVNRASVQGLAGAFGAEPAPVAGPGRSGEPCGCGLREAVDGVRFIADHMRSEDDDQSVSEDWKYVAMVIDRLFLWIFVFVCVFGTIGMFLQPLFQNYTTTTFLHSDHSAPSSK
Sequence of Neuronal acetylcholine receptor; alpha4/beta2 (P43681 whole entry): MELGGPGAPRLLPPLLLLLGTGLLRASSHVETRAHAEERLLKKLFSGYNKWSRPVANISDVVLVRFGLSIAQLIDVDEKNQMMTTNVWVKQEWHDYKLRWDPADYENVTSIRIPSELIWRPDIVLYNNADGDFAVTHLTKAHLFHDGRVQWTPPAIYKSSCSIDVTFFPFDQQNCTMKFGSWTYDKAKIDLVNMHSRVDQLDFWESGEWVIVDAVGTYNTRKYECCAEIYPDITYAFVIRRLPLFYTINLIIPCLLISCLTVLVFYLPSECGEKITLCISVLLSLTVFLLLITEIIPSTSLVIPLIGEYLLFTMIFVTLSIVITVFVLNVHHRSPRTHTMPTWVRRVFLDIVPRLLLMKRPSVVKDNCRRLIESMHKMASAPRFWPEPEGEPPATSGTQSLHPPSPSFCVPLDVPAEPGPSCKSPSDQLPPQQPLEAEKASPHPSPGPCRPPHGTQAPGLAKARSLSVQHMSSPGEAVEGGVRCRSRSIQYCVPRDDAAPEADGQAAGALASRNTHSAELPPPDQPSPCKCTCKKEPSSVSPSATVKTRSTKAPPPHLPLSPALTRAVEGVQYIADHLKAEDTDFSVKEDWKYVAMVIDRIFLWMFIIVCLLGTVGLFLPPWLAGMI

| SMILES | Ki [1] | Ki [2] | Ki [3] | EC50 [4] | Ki [5] | Ki [6] | Ki [7] | Activity [8] | EC50 [9] | Emax [10] | Emax [11] | EC50 [12] | Emax [13] | EC50 [14] | Emax [15] | EC50 [16] | Emax [17] | EC50 [20] | Emax [21] | Emax [22] | also measured |
| --- | --- | --- | --- | --- | --- | --- | --- | --- | --- | --- | --- | --- | --- | --- | --- | --- | --- | --- | --- | --- | --- |
| COc1cccc(CC[N+](C)(C)C)c1 | 33 µM | 14 µM | > 50 µM | 12 µM | 52 µM | 9.1 µM | 81 µM | inactive | 9.1 µM | 48% | 43% | 7.8 µM | 100% | 6.3 µM | 108% | 14 µM | 133% | 0.83 µM | 92% | 75% | EC50 [18]: 0.54 µM; Emax [19]: 53%; EC50 [23]: 10 µM |
| COc1cccc(CCC[N+](C)(C)C)c1 | 0.33 µM | 0.63 µM | 0.62 µM |  |  |  |  |  |  |  |  |  |  |  |  |  |  |  |  |  | Emax [24]: < 10% |
| C[N+](C)(C)CCc1ccc2c(c1)OCC2 | 6.4 µM | 13 µM | 6.3 µM | 21 µM | 6.8 µM | 2 µM | 7.8 µM | inactive | 4.8 µM | 8% | 17% | 3.3 µM | 100% | 11 µM | 102% | 17 µM | 118% | 0.24 µM | 100% | 62% | Ki [25]: 9.7 µM; EC50 [23]: 3.7 µM; pEC50 [26]: 5.43 µM |
